From ChEMBL document CHEMBL3784974, “Design and Structural Characterization of Potent and Selective Inhibitors of Phosphatidylinositol 4 Kinase IIIβ” (J Med Chem, 2016)
Calls of active or inactive are those of the source. No cut-off for these calls is given here.

Columns and labels:
[1] = target: Phosphatidylinositol 4,5-bisphosphate 3-kinase catalytic subunit gamma isoform (Homo sapiens, UniProt P48736); experiment: Inhibition of histidine-tagged recombinant human full length PI3Kgamma expressed in insect cells preincubated for 15 mins followed by addition of cold ATP/gamma32P-ATP measured after 15 mins in presence of MgCl2
[2] = target: Phosphatidylinositol 4,5-bisphosphate 3-kinase catalytic subunit alpha isoform (Homo sapiens, UniProt P42336); experiment: Inhibition of N-terminal histidine6-tagged recombinant human full length PI3Kalpha expressed in baculovirus infected Sf21 insect cells preincubated for 15 mins followed by addition of cold ATP/gamma32P-ATP measured after 15 mins
How it was run: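 Radiometric membrane-capture lipid kinase assay. Enzyme premixed with PIP2:DOPS:DOPC vesicles and BSA. Inhibitor diluted in 10% DMSO/kinase buffer, preincubated 15 min, then cold ATP plus γ32P-ATP added and run 15 min. Final conditions: 50mM HEPES pH 7.5, 100mM NaCl, 0.03% CHAPS, 10mM MgCl2, 1mM EGTA, 2mM DTT, 3.3nM PI3Kα, 80µM PIP2, 500ng/µL BSA, 2% DMSO, 10µM ATP, 2uCi γ32P-ATP. Product spotted onto nitrocellulose, washed in 1M NaCl/1% phosphoric acid, phosphorimaged.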

Hepatitis C virus = experiment: Antiviral activity against HCV genotype 2a J6/JFH1 infected in human Huh7.5 cells after 3 days by gaussia luciferase assay; format: functional, organism-based, Hepacivirus hominis; settings: subtype 2a J6/JFH1, Huh-7, 72 h
How it was run: (§1)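 Huh7.5 cells stably infected with J6/JFH1-GLuc, kept in DMEM/10% FBS, glutamine, NEAA, pen/strep at 37 °C, 5% CO2. 10,000 cells/well; serially diluted compound added 1 h after plating; 3-day incubation. Replication read as Gaussia luciferase activity in supernatant; viability by Presto Blue.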

[3] = target: T1, Phosphatidylinositol 4,5-bisphosphate 3-kinase catalytic subunit delta isoform (Homo sapiens, UniProt O00329); experiment: Inhibition of histidine-tagged recombinant human full length PI3Kdelta expressed in baculovirus preincubated for 15 mins followed by addition of cold ATP/gamma32P-ATP measured after 20 mins in presence of MgCl2
T1 sequence (O00329 whole entry): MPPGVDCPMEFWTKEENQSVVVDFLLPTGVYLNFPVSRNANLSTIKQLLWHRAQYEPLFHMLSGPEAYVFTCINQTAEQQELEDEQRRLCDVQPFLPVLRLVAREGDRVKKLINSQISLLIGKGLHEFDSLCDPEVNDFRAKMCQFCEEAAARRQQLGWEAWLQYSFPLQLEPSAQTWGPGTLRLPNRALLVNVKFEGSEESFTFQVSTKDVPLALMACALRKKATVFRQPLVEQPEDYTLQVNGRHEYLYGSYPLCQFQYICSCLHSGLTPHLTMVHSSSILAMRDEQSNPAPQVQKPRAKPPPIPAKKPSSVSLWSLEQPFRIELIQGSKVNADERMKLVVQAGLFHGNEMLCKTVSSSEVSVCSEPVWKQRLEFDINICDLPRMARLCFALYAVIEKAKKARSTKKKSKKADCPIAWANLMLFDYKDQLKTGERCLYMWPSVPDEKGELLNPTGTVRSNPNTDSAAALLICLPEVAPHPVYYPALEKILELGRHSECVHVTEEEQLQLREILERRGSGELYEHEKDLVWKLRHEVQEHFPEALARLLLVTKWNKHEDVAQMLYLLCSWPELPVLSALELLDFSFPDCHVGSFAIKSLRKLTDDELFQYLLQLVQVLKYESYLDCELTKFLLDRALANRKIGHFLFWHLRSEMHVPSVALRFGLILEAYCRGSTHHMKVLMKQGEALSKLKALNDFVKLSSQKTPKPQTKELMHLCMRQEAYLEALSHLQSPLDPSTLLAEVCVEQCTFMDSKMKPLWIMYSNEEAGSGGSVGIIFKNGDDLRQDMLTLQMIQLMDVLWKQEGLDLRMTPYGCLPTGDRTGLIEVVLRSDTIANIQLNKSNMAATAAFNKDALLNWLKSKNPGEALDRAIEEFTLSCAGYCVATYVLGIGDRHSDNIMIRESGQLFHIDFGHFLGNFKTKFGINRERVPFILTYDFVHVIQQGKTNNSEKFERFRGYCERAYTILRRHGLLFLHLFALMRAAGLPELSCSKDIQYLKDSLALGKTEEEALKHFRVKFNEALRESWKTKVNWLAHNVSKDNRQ
How it was run: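 Final: 50 mM HEPES pH 7.5, 100 mM NaCl, 0.03% CHAPS, 10 mM MgCl2, 1 mM EGTA, 2 mM DTT, 80 µM PIP2 (PIP2:DOPS:DOPC), 500 ng/µL BSA, 2% DMSO, 10 µM ATP, 2.5 uCi γ32P-ATP. Nitrocellulose capture, phosphorimaging.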

[4] = Cytotoxicity against human Huh7.5 cells after 3 days by presto blue assay; format: cell-based, Huh-7; how it was run: as §1
[5] = target: Phosphatidylinositol 3-kinase catalytic subunit type 3 (Homo sapiens, UniProt Q8NEB9); experiment: Inhibition of GST-tagged recombinant human full length VPS34 expressed in baculovirus upto 20 uM preincubated for 15 mins followed by addition of cold ATP/gamma32P-ATP measured after 1 hr in presence of MnCl2
How it was run: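 Radiometric membrane-capture assay, 10 nM purchased vps34, 15 min preincubation with inhibitor, then 1 h reaction. Final: 50 mM HEPES pH 7.5, 0.1% CHAPS, 2mM MnCl2, 1 mM EGTA, 2 mM DTT, 100 µM PI in PI:DOPS:DOPC, 500 ng/µL BSA, 2% DMSO, 10 µM ATP, 2.5 uCi γ32P-ATP; spots washed, phosphorimaged.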

[6] = Inhibition of GST-tagged recombinant human full length PI4K3beta expressed in insect cells preincubated for 15 mins followed by addition of cold ATP/gamma32P-ATP measured after 30 mins in presence of MgCl2
How it was run: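 Membrane-capture radiometric assay. Purchased enzyme, final 2.5 nM. Enzyme preincubated 15 min with inhibitor (diluted in 10% DMSO), then 30 min reaction. Final: 20 mM Bis-Tris propane pH 7.5, 10 mM MgCl2, 0.075 mM Triton X-100, 0.5 mM EGTA, 1 mM DTT, 100 µM PI in PI:DOPS:DOPC, 500 ng/µL BSA, 2% DMSO, 10 µM ATP, 1 uCi γ32P-ATP. Product spotted on nitrocellulose, washed in 1M NaCl/1% phosphoric acid, phosphorimaged.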

Phosphatidylinositol 3-kinase catalytic subunit type 3, sequence (Q8NEB9 whole entry): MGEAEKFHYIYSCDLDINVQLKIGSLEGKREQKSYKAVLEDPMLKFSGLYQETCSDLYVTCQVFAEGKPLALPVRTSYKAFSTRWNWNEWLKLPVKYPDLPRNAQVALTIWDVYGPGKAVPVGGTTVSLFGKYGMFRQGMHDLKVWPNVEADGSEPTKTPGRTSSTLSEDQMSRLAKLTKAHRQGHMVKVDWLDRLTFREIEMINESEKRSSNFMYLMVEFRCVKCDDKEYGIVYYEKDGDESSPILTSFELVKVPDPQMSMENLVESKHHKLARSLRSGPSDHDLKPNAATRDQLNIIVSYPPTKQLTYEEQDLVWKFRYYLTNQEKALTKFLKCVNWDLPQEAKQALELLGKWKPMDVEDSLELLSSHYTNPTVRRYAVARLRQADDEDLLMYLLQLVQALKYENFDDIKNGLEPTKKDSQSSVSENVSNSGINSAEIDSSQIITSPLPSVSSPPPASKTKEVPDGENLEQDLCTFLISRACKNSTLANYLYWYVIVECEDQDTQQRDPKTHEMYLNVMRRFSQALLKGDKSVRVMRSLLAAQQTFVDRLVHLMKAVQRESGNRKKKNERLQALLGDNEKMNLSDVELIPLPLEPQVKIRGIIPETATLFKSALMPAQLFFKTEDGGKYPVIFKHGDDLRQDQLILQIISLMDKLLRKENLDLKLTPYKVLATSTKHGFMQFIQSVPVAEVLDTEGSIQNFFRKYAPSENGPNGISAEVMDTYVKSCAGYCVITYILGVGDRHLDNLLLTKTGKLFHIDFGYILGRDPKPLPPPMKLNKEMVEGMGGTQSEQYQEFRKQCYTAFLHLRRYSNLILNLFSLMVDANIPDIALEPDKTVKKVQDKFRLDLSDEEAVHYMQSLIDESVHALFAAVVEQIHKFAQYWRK
Phosphatidylinositol 4,5-bisphosphate 3-kinase catalytic subunit gamma isoform, sequence (P48736 whole entry, canonical isoform): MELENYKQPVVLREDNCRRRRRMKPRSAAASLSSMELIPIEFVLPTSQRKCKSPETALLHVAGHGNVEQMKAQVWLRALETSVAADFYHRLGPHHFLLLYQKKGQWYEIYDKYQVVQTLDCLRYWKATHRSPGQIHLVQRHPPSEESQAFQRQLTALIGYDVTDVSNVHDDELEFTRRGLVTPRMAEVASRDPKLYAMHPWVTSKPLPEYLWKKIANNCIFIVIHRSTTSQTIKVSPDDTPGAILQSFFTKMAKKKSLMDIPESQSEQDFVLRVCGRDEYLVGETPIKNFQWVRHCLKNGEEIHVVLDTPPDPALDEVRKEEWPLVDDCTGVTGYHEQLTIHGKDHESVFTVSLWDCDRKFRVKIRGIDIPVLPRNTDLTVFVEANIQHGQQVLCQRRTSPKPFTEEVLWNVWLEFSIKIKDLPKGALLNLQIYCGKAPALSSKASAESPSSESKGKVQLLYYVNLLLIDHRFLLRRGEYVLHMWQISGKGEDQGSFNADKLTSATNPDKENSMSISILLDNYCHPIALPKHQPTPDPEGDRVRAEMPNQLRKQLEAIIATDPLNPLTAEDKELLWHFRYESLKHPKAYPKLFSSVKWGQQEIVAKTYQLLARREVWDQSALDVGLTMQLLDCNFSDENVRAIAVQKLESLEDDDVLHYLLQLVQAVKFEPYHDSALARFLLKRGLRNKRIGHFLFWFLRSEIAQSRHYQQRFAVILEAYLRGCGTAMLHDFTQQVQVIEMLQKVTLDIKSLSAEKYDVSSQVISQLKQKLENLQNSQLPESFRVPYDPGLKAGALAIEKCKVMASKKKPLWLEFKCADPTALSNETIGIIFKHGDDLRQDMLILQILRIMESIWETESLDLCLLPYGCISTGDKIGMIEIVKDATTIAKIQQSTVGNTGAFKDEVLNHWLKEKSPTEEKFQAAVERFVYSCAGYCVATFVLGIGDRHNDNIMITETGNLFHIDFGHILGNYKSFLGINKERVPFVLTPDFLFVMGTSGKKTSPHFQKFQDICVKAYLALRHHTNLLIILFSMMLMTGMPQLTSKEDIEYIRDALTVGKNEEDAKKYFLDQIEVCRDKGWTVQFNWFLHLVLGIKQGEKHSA
Phosphatidylinositol 4,5-bisphosphate 3-kinase catalytic subunit alpha isoform, sequence (P42336 whole entry, canonical isoform): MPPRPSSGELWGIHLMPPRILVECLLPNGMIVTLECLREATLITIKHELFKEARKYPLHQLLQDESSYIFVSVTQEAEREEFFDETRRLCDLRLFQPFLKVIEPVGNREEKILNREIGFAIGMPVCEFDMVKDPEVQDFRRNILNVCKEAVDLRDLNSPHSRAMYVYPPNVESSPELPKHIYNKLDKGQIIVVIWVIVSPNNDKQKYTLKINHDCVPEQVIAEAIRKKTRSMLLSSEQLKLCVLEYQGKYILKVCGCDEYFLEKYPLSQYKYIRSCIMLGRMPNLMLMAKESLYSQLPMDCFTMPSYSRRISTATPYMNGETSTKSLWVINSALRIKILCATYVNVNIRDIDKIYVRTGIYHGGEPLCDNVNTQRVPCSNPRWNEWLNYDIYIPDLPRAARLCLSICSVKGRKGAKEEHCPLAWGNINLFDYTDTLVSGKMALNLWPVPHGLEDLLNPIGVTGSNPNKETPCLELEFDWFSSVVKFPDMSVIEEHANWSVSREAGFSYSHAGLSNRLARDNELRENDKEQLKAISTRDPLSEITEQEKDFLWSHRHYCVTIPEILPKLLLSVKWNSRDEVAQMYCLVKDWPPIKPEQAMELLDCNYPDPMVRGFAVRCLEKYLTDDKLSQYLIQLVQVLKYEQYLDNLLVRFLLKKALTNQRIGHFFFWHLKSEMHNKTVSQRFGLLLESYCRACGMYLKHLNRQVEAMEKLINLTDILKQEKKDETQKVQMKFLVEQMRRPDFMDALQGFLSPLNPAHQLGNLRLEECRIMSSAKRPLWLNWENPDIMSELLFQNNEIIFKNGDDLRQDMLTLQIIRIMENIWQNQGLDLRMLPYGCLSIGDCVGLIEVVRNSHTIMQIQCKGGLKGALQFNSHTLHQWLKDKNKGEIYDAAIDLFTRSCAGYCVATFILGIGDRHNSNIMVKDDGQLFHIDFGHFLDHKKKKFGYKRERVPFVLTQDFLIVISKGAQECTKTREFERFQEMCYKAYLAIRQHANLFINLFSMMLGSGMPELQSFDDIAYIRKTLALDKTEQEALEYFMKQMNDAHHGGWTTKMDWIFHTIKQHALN

| SMILES | IC50 [1] | IC50 [2] | IC50 (Hepatitis C virus) | IC50 [3] | CC50 at 72 h [4] | inhibition [5] | IC50 [6] |
| --- | --- | --- | --- | --- | --- | --- | --- |
| COc1ccc(-c2sc(NC(=O)C(C)(C)C)nc2C)cc1S(=O)(=O)Nc1ccc(O)cc1 | 20000 nM | 10000 nM | 1300 nM | 720 nM | 32000 nM | inactive | 3.6 nM |
| COc1ccc(-c2sc(NC(=O)C3CCCC3)nc2C)cc1S(=O)(=O)Nc1ccc(O)cc1 | 1050 nM | 2000 nM | 630 nM | 152 nM | 14000 nM | inactive | 7 nM |
